Results gathered from unrelated publications.
Compare with care: the assays were run in different laboratories.
Target: Activin receptor type-1-like (ACVRL1, Homo sapiens, UniProt P37023)

Compound | observed | action | method | tested at | quantity | result
CC(C)(C)c1nc2c(s1)c1nc(N)ncc1c1ccc(NS(=O)(=O)c3c(F)cccc3F)c(F)c12 | enzyme activity | inhibitor | radiometric | 1 µM | remaining activity | 87%
CO[C@@H](C)c1c(Nc2ccc([C@H](N(C)C(=O)C3CCS(=O)(=O)CC3)C(F)(F)F)cc2)cnc2cc(Cl)nn12 | cell-free assay | – | competition with immobilised ligand | 1 µM | remaining binding | 100%
CC(C)(O)[C@H]1CC[C@H](Nc2ccc3ncc(-c4cccc(C(F)(F)F)c4)n3n2)CC1 | enzyme activity | inhibitor | – | 1 µM | remaining activity | 66.7%
O=C1NC(=O)c2cc(Nc3ccc(F)cc3)c(Nc3ccc(F)cc3)cc21 | cell-free assay | – | – | 0.5 µM | remaining signal | 95.9%
CCS(=O)(=O)c1cc2cc(C[C@](O)(CC(C)(C)c3ccc(F)cc3C(N)=O)C(F)(F)F)[nH]c2cn1 | cell-free assay | – | competition with immobilised ligand | 1 µM | remaining binding | 100%
O=C(Nc1cnn(-c2csc(C(=O)NC3COC3)c2)c1)Nc1c(F)cccc1Cl | enzyme activity | inhibitor | – | 5 µM | remaining activity | 120%
Cc1ccc(NC(=O)c2ccc(C)c(C(F)(F)F)c2)cc1C#Cc1nn(C2CCC(O)CC2)c2ncnc(N)c12 (stereo not shown) | cell-free assay | – | – | 10 µM | remaining signal | 71%
Cc1ccc(C(=O)NCc2ccsc2)cc1C#Cc1cn(C(C)C)c2ncnc(N)c12 | enzyme activity | inhibitor | – | 1 µM | activity vs control | 94%
N#CCCc1ccc2c(c1)-c1[nH]c3ccc([N+](=O)[O-])cc3c1CC(=O)N2 | cell-free assay | – | – | 0.5 µM | remaining signal | 53.6%
N#Cc1ccc(Nc2ccc3[nH]c(=O)[nH]c3c2)c(Cl)c1 | binding | – | competition with immobilised ligand | 1 µM | remaining binding | 100%
COc1cc2c(N3CCN(C(=O)Nc4ccc(OC(C)C)cc4)CC3)ncnc2cc1OCCCN1CCCCC1 | cell-free assay | – | – | 0.5 µM | remaining signal | 102%
COc1cc(Cl)c(C(=O)N[C@@H](CN[C@H]2CC[C@@H](N)CC2)Cc2ccc(C#N)cc2)cc1-c1ccc(CN[C@H](C)c2ccc(C)cc2)o1 | enzyme activity | inhibitor | – | 1 µM | remaining activity | 123%
C[C@H](c1cccc(C#N)c1)n1cc(Cl)cc(C(N)=O)c1=N | cell-free assay | – | competition with immobilised ligand | 1 µM | remaining binding | 93%
COc1cc(Nc2c(C#N)cnc3cc(OCCCN4CCN(C)CC4)c(OC)cc23)c(Cl)cc1Cl | cell-free assay | – | – | 0.5 µM | remaining signal | 67.6%
CC(=O)c1c(NS(C)(=O)=O)c2cc(-c3ccc(Cl)cc3)c(-c3ccc(Cl)cc3Cl)nc2n(C)c1=O | cell-free assay | – | competition with immobilised ligand | 1 µM | remaining binding | 100%
Cc1cc(NC(=O)c2cccc3cc(-c4cccc5[nH]nc(N)c45)ccc23)ccc1F | enzyme activity | inhibitor | – | 0.1 µM | activity vs control | 143%
